From ChEMBL document CHEMBL4602646, “Design, synthesis and discovery of andrographolide derivatives against Zika virus infection” (Eur J Med Chem, 2020)

What was measured:
[1] = (§1) Cytotoxicity against human SNB19 cells assessed as reduction in cell viability incubated for 24 hrs by MTT assay; assay type: cell-based, SNB-19; conditions: SNB19 cells
Outline: (§2)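 MTT viability readout. Cells plated at 1.0 ×10⁴ per well overnight, then exposed to compounds, with 0.1% DMSO vehicle as control: SNB-19 for 24 h, Vero for 48 h. MTT at 0.5 mg/mL final, 4 h at 37 °C; formazan dissolved in DMSO, absorbance at 570 nm. CC₅₀ from % viability versus control; each concentration repeated 3 times independently.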

[2] = (§3) Cytotoxicity against African green monkey Vero cells assessed as reduction in cell viability incubated for 48 hrs by MTT assay; assay type: cell-based; conditions: chlorocebus sabaeus, Vero cells; outline: as §2
Zika virus = assay: Antiviral activity against Zika virus PRVABC-59 infected in human SNB19 cells assessed as reduction in viral titer incubated for 24 hrs by viral titer assay; assay type: functional, organism-based, SNB-19
Outline: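 SNB-19 glioblastoma cells seeded 1 day ahead and pretreated 1 h with graded compound concentrations (final DMSO 0.1%). Infected with C6/36-derived PRVABC59 at MOI 1; supernatants taken 24 h post-infection. Virus titred by focus-forming unit assay on confluent Vero monolayers: 2 h inoculation, methylcellulose overlay for 48 h, PFA fixation, 4G2 antibody then HRP secondary, DAB–nickel, foci counted. Niclosamide reference included each run.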

[3] = Selectivity index, ratio of CC50 for African green monkey Vero cells to EC50 for Zika virus PRVABC-59; assay type: toxicity; conditions: read-out: Ratio CC50/EC50
Outline: (§4)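 Selectivity index taken as CC₅₀ over EC₅₀. CC₅₀ comes from MTT in Vero (48 h) or SNB-19 (24 h) cells. EC₅₀ comes from the ZIKV PRVABC59 titer-reduction assay in SNB-19 cells (MOI 1, 24 h, focus-forming units on Vero).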

SNB-19 = assay: as §1; assay type: cell-based; conditions: snb-19, 24 h; outline: as §2
Vero = assay: as §3; assay type: cell-based; conditions: chlorocebus sabaeus, vero, 48 h; outline: as §2
[4] = Selectivity index, ratio of CC50 for human SNB19 cells to EC50 for Zika virus PRVABC-59; assay type: toxicity; conditions: read-out: Ratio CC50/EC50; outline: as §4
[5] = Zika virus, PRVABC-59, SNB-19, 24 h, read-out: EC50

Structure (SMILES) | CC50 at 24 h [1] [µM] | CC50 at 48 h [2] [µM] | EC50 (Zika virus; snb-19) | selectivity ratio [3] | CC50 (SNB-19) [µM] | CC50 (Vero) [µM] | selectivity ratio [4] | EC50 (Zika virus; [5]) [µM]
C=C1CC[C@@H]2[C@]3(C)COC(C)(C)O[C@@H]3CC[C@@]2(C)[C@@H]1C/C=C1/C(=O)OC[C@H]1Oc1c(Cl)cc(Cl)c2cccnc12 | 63.5 | 58.6 | Not Active | – | – | – | – | –
C=C1CC[C@@H]2[C@](C)(CO)[C@H](O)CC[C@@]2(C)[C@@H]1C/C=C1/C(=O)OC[C@@H]1Oc1cccc2ccc(C)nc12 | – | – | – | 3.9 | > 100 | 99.8 | > 3.9 | 25.8
C=C1CC[C@@H]2[C@](C)(COC(C)=O)[C@H](O)CC[C@@]2(C)[C@@H]1C/C=C1/C(=O)OC[C@@H]1Oc1cccc2ccc(C)nc12 | 65.9 | 46.5 | Not Active | – | – | – | – | –
C=C1CC[C@@H]2[C@](C)(COC(C)=O)[C@H](O)CC[C@@]2(C)[C@@H]1C/C=C1/C(=O)OC[C@@H]1Oc1cccc2cccnc12 | 49.5 | 27.5 | Not Active | – | – | – | – | –
C=C1CC[C@@H]2[C@](C)(CO)[C@H](O)CC[C@@]2(C)[C@@H]1C/C=C1/C(=O)OC[C@@H]1Oc1ccnc2ccccc12 | 61.2 | 20.7 | Not Active | – | – | – | – | –
C=C1CC[C@@H]2[C@](C)(COC(C)=O)[C@H](O)CC[C@@]2(C)[C@@H]1C/C=C1/C(=O)OC[C@H]1Oc1c(Cl)cc(Cl)c2cccnc12 | – | – | – | 18.9 | 88.7 | 85 | 19.7 | 4.5
C=C1CC[C@H]2[C@@](C)(CCC(=O)[C@@]2(C)COC(C)=O)[C@@H]1C/C=C1/C(=O)OC[C@@H]1Oc1cccc2ccc(C)nc12 | 51.7 | 46.7 | Not Active | – | – | – | – | –
C=C1CC[C@@H]2[C@](C)(COC(C)=O)[C@H](O)CC[C@@]2(C)[C@@H]1C/C=C1/C(=O)OC[C@H]1Oc1cccc2ccc(C)nc12 | > 100 | 50.6 | Not Active | – | – | – | – | –
C=C1CC[C@H]2[C@@](C)(CCC(=O)[C@@]2(C)COC(C)=O)[C@@H]1C/C=C1/C(=O)OC[C@@H]1Oc1cccc2cccnc12 | 21.9 | 12.8 | Not Active | – | – | – | – | –
C=C1CC[C@@H]2[C@]3(C)COC(C)(C)O[C@@H]3CC[C@@]2(C)[C@@H]1C/C=C1/C(=O)OC[C@@H]1Oc1cccc2cccnc12 | – | – | – | 0.85 | 21.1 | 22 | 0.82 | 25.9
C=C1CC[C@@H]2[C@]3(C)COC(C)(C)O[C@@H]3CC[C@@]2(C)[C@@H]1C/C=C1/C(=O)OC[C@@H]1Oc1cccc2ccc(C)nc12 | – | – | – | 6.6 | 78.4 | 55.9 | 9.2 | 8.5
C=C1CC[C@H]2[C@@](C)(CCC(=O)[C@@]2(C)COC(C)=O)[C@@H]1C/C=C1/C(=O)OC[C@H]1Oc1cccc2ccc(C)nc12 | > 100 | 72.4 | Not Active | – | – | – | – | –
C=C1CC[C@@H]2[C@]3(C)COC(C)(C)O[C@@H]3CC[C@@]2(C)[C@@H]1C/C=C1/C(=O)OC[C@H]1Oc1cccc2ccc(C)nc12 | – | – | – | 3.9 | 66.5 | 65.3 | 4 | 16.6
C=C1CC[C@H]2[C@@](C)(CCC(=O)[C@@]2(C)COC(C)=O)[C@@H]1C/C=C1/C(=O)OC[C@@H]1Oc1c(Cl)cc(Cl)c2cccnc12 | – | – | – | 2.3 | 72 | 57.4 | 2.9 | 24.6
C=C1CC[C@@H]2[C@](C)(COC(C)=O)[C@H](O)CC[C@@]2(C)[C@@H]1C/C=C1/C(=O)OC[C@@H]1Oc1c(Cl)cc(Cl)c2cccnc12 | 39.3 | 51.9 | Not Active | – | – | – | – | –
C=C1CC[C@H]2[C@@](C)(CCC(=O)[C@@]2(C)COC(C)=O)[C@@H]1C/C=C1/C(=O)OC[C@H]1Oc1c(Cl)cc(Cl)c2cccnc12 | > 100 | 64.7 | Not Active | – | – | – | – | –
C=C1CC[C@@H]2[C@](C)(CO)[C@H](O)CC[C@@]2(C)[C@@H]1C/C=C1/C(=O)OC[C@H]1Oc1cccnc1[N+](=O)[O-] | – | – | – | 3 | 67.7 | 37.7 | 5.4 | 12.5
C=C1CC[C@@H]2[C@](C)(CO)[C@H](O)CC[C@@]2(C)[C@@H]1C/C=C1/C(=O)OC[C@@H]1Oc1cccc2cccnc12 | – | 20.8 | – | 16.1 | 22.7 | – | 17.5 | 1.3
C=C1CC[C@@H]2[C@](C)(CO)[C@H](O)CC[C@@]2(C)[C@@H]1C/C=C1/C(=O)OC[C@@H]1Oc1c(Cl)cc(Cl)c2cccnc12 | – | – | – | > 7.5 | > 100 | > 100 | > 7.5 | 13.3
C=C1CC[C@@H]2[C@](C)(CO)[C@H](O)CC[C@@]2(C)[C@@H]1C/C=C1/C(=O)OC[C@H]1Oc1c(Cl)cc(Cl)c2cccnc12 | – | – | – | 7.5 | 85.2 | – | 10.9 | 7.8
C=C1CC[C@@H]2[C@]3(C)COC(C)(C)O[C@@H]3CC[C@@]2(C)[C@@H]1C/C=C1/C(=O)OC[C@@H]1Oc1c(Cl)cc(Cl)c2cccnc12 | 39.3 | 55.9 | Not Active | – | – | – | – | –
C=C1CC[C@@H]2[C@](C)(CO)[C@H](O)CC[C@@]2(C)[C@@H]1C/C=C1/C(=O)OC[C@H]1Oc1ccnc2ccccc12 | – | 22.8 | – | 2.1 | 60.1 | – | 5.5 | 11
C=C1CC[C@@H]2[C@]3(C)COC(C)(C)O[C@@H]3CC[C@@]2(C)[C@@H]1C/C=C1/C(=O)OC[C@H]1Oc1cccnc1[N+](=O)[O-] | 46.5 | 26.2 | Not Active | – | – | – | – | –
C=C1CC[C@@H]2[C@](C)(CO)[C@H](O)CC[C@@]2(C)[C@@H]1C/C=C1/C(=O)OC[C@H]1Oc1cccc2ccc(C)nc12 | > 100 | 61.4 | Not Active | – | – | – | – | –
